Assay results collected from several papers.
Lines come from different studies, so protocols differ. ≈ marks a conversion by molar mass, not a printed value.

With CN(C)CCNC(=O)c1ccc(-c2nc3ccc4[nH]ncc4c3c3c2CCCCC3)cc1 the GI50 was 1.5 µM (K562; cell growth or viability, resazurin; 72 h).
O=C(CCCCCCC(=O)Nc1ccccc1)NO gave a viability of 74.3% (OCI-Ly1; cell growth or viability, ATP luminescence; 0.5 µM, 5 days).
Cc1n[nH]c2ccc3nc(-c4ccc(C(=O)NCCN(C)C)cc4F)c4c(c3c12)CCCC4 gave a GI50 of 0.772 µM (K562; cell growth or viability, resazurin; 72 h).
The MIC of Cc1ccc2[nH]nc(-c3nnc(Nc4ccc(O)cc4)s3)c2c1 is reported as 140 µg/mL (≈ 432 µM) (Staphylococcus epidermidis; microbial growth; ATCC12228).
The viability of O=C(CCCCCCSc1ccc2ccccc2c1)NO is reported as 154% (OCI-Ly1; cell growth or viability, ATP luminescence; 1 µM, 5 days).
The MIC of CC[C@H]1OC(=O)[C@H](C)[C@@H](O[C@H]2C[C@@](C)(OC)[C@@H](O)[C@H](C)O2)[C@H](C)[C@@H](O[C@@H]2O[C@H](C)C[C@H](N(C)C)[C@H]2O)[C@](C)(O)C[C@@H](C)CN(C)[C@H](C)[C@@H](O)[C@]1(C)O is reported as less than 98 µg/mL (Staphylococcus epidermidis; microbial growth; ATCC12228).
The inhibition of CCCCCCCCCCCCCCCCCCOc1ccc(CC(=O)OCC[N+](CC)(CC)CC)cc1 is reported as 13.3% (HOP-92; cell growth or viability, SRB; 10 µM).
CN(C)CCN(C)C(=O)c1ccc(-c2nc3ccc4[nH]ncc4c3c3c2CC(C)(C)CC3)cc1 has a GI50 of greater than 10 µM (K562; cell growth or viability, resazurin; 72 h).
The MIC50 of CC1(C)S[C@@H]2[C@H](NC(=O)[C@H](N)c3ccccc3)C(=O)N2[C@H]1C(=O)O is reported as 8 µg/mL (≈ 22.9 µM) (Staphylococcus epidermidis; microbial growth; clinical isolate).
With CC(=O)OC[C@H]1O[C@@H](n2cnc(N)nc2=O)[C@H](OC(C)=O)[C@@H]1OC(C)=O the viability was 153% (OCI-Ly1; cell growth or viability, ATP luminescence; 1 µM, 5 days).
The inhibition of CCCCCCCCCCCCCCCCCCOc1ccc(CC(=O)OCC[N+]2(C)CCCCC2)cc1 is reported as 2.18% (HOP-92; cell growth or viability, SRB; 10 µM).
O=C(NCCN1CCCC1)c1ccc(-c2nc3ccc4[nH]ncc4c3c3c2CCCC3)cc1 has a GI50 of 2.7 µM (K562; cell growth or viability, resazurin; 72 h).
COc1c(N2C[C@@H]3CCCN[C@@H]3C2)c(F)cc2c(=O)c(C(=O)O)cn(C3CC3)c12 gave an MIC50 of 0.5 µg/mL (≈ 1.25 µM) (Staphylococcus epidermidis; microbial growth, broth dilution; clinical isolate).
CN(C)CCN(C)C(=O)c1ccc(-c2nc3ccc4[nH]ncc4c3c3c2CC(F)(F)CC3)cc1 gave a GI50 of 6.7 µM (K562; cell growth or viability, resazurin; 72 h).
Cc1cc(Nc2nnc(-c3n[nH]c4ccc(C)cc34)s2)cc([N+](=O)[O-])c1 gave an MIC of 208 µg/mL (≈ 568 µM) (Staphylococcus epidermidis; microbial growth; ATCC12228).
With O=C(Nc1ccc(Cl)cc1)C1CCCN(C(=O)c2cc(C(F)(F)F)cc(C(F)(F)F)c2)C1 (racemic) the viability was 137% (OCI-Ly1; cell growth or viability, ATP luminescence; 0.5 µM, 5 days).
For CCCCCCCCCCCCCCCCCCOc1ccccc1CC(=O)OCC[N+]1(C)CCCCC1, the inhibition was 30% (HOP-62; cell growth or viability, SRB; 10 µM).
With Cc1ccc2[nH]nc(-c3nnc(Nc4ccc([N+](=O)[O-])cc4)s3)c2c1 the MIC was 135 µg/mL (≈ 382 µM) (Staphylococcus epidermidis; microbial growth; ATCC12228).
For CC(=O)NC[C@H]1CN(c2ccc(N3CCOCC3)c(F)c2)C(=O)O1, the MIC90 was 2 µg/mL (≈ 5.93 µM) (Staphylococcus epidermidis; microbial growth; MRSE; clinical isolate).
With CCCCCCCCCCCCCCCCCCOc1cccc(CC(=O)OCC[N+]2(C)CCCCC2)c1 the inhibition was 19% (HOP-92; cell growth or viability, SRB; 10 µM).
The MIC90 of CC[C@H]1OC(=O)[C@H](C)[C@@H](O[C@H]2C[C@@](C)(OC)[C@@H](O)[C@H](C)O2)[C@H](C)[C@@H](O[C@@H]2O[C@H](C)C[C@H](N(C)C)[C@H]2O)[C@](C)(O)C[C@@H](C)/C(=N\OCOCCOC)[C@H](C)[C@@H](O)[C@]1(C)O is reported as 64 µg/mL (≈ 76.5 µM) (Staphylococcus epidermidis; microbial growth; clinical isolate).
O=C(NC1CCCCC1)c1ccc(-c2nc3ccc4[nH]ncc4c3c3c2CCCC3)cc1 gave a GI50 of greater than 10 µM (K562; cell growth or viability, resazurin; 72 h).
CN[C@H](CC(C)C)C(=O)N[C@H]1C(=O)N[C@@H](CC(N)=O)C(=O)N[C@H]2C(=O)N[C@H]3C(=O)N[C@H](C(=O)N[C@H](C(=O)O)c4cc(O)cc(O)c4-c4cc3ccc4O)[C@H](O)c3ccc(c(Cl)c3)Oc3cc2cc(c3O[C@@H]2O[C@H](CO)[C@@H](O)[C@H](O)[C@H]2O[C@H]2C[C@](C)(N)[C@H](O)[C@H](C)O2)Oc2ccc(cc2Cl)[C@H]1O gave an MIC90 of 2 µg/mL (≈ 1.38 µM) (Staphylococcus epidermidis; microbial growth; MRSE; clinical isolate).
For CCCCCCCCCCCCCCCCCCOc1cccc(CC(=O)OCC[N+]2(C)CCCC2)c1, the inhibition was 30% (HOP-92; cell growth or viability, SRB; 10 µM).
With Cc1n[nH]c2ccc3nc(-c4ccc(C(=O)N(C)CCN(C)C)cc4)c4c(c3c12)CCC(F)(F)C4 the GI50 was 9.1 µM (K562; cell growth or viability, resazurin; 72 h).
CCCCCCCCCCCCCCCCCCOc1cccc(CC(=O)OCC[N+](CC)(CC)CC)c1 gave an inhibition of 47.7% (HOP-92; cell growth or viability, SRB; 10 µM).
The viability of O=C(NO)c1ccc(CC(=O)N(CCO)c2ccccc2)cc1 is reported as 74.7% (OCI-Ly1; cell growth or viability, ATP luminescence; 1 µM, 5 days).
Cc1n[nH]c2ccc3nc(-c4ccc(C(=O)NCCN(C)C)cc4)c4c(c3c12)CCC(C)(C)C4 gave a GI50 of 6.4 µM (K562; cell growth or viability, resazurin; 72 h).
CCCCCCCCCCCCCCCCCCOc1ccc(CC(=O)OCCC[N+](C)(C)C)cc1 has an inhibition of 22.1% (HOP-92; cell growth or viability, SRB; 10 µM).
